We go through 36 compounds from ChEMBL document CHEMBL4011636, “Utilization of an Active Site Mutant Receptor for the Identification of Potent and Selective Atypical 5-HT2C Receptor Agonists” (J Med Chem, 2017).

For assay [1], the target named is 5-hydroxytryptamine receptor 2B (Homo sapiens, UniProt P41595). Kind of assay: Agonist activity at recombinant human 5-HT2B receptor expressed in HEK293E cells assessed as induction of intracellular Ca2+ levels after 90 secs by Fluo-4-dye based FLIPR assay. The assay is classed as cell-based, HEK293. The essentials: (§1)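 HEK293E cells stably expressing human receptor (VNV isoform for 5-HT2C; ~400−795 fmol/mg protein), grown in DMEM with 10% dialyzed FBS and G418. Cells plated at 20 000/well in serum-free DMEM overnight at 37 °C, then loaded 1 h at room temperature with 5 μM Fluo-4 in HBSS/25 mM HEPES. Eleven compound concentrations added on FLIPR, Ca2+ signal read for 90 s. EC50 from a four-parameter logistic fit, at least triplicate.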

The target of assay [2] is 5-hydroxytryptamine receptor 2A (Homo sapiens, UniProt P28223). The assay can be described thus: Agonist activity at recombinant human 5-HT2A receptor expressed in HEK293E cells assessed as induction of intracellular Ca2+ levels after 90 secs by Fluo-4-dye based FLIPR assay. In kind it is cell-based, HEK293. The essentials: as §1
Assay [3] has as its target T1, 5-hydroxytryptamine receptor 2C (Homo sapiens) (UniProt P28335).
T1 sequence (whole entry): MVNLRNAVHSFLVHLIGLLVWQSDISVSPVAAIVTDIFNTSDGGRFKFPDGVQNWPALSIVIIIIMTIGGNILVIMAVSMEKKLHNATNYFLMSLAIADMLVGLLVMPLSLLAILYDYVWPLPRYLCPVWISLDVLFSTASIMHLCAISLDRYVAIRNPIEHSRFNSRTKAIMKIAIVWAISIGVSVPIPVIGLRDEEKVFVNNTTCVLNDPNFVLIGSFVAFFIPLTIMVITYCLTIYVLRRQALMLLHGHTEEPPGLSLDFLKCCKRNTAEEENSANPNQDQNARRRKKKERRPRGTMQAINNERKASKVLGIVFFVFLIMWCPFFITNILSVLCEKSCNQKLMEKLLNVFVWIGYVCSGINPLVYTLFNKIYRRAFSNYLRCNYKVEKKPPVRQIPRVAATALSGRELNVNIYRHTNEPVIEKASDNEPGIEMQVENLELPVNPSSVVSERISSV
Kind of assay: Intrinsic activity at recombinant human 5-HT2C receptor expressed in HEK293E cells assessed as induction of intracellular Ca2+ levels after 90 secs by Fluo-4-dye based FLIPR assay relative to serotonin. In kind it is functional, cell-based. The conditions noted are these: HEK293. In outline:
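FLIPR Fluo-4 Ca2+ assay in HEK293E cells stably expressing the human receptor (VNV isoform for 5-HT2C), eleven-point concentration series, 90 s read. Response normalized to 3 μM serotonin on the same plate (defined as IA = 1). Intrinsic activity taken from a four-parameter logistic fit.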

For assay [4], the target named is T2, 5-hydroxytryptamine receptor 2C (Homo sapiens, UniProt P28335).
T2 sequence (P28335 whole entry): T1 sequence (whole entry)
The assay can be described thus: Agonist activity at recombinant human 5-HT2C receptor expressed in HEK293E cells assessed as induction of intracellular Ca2+ levels after 90 secs by Fluo-4-dye based FLIPR assay. In kind it is functional, cell-based, HEK293. In outline:
as §1

One may read the EC50 as the concentration needed to bring the measured effect to its halfway point.

Chain of 5-hydroxytryptamine receptor 2B (P41595 whole entry, canonical isoform): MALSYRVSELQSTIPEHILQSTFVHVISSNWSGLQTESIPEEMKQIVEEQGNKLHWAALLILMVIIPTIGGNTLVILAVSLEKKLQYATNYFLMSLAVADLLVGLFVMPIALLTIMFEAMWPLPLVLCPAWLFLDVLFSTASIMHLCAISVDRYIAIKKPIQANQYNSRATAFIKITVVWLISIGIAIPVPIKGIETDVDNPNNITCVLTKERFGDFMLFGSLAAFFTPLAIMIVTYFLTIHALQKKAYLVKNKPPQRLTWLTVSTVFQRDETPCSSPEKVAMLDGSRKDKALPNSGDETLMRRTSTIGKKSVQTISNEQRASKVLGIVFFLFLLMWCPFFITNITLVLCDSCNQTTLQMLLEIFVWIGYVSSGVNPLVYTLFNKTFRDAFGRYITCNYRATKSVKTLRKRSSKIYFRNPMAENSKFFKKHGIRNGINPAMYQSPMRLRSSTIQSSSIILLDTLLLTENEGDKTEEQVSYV
Chain of 5-hydroxytryptamine receptor 2A (P28223 whole entry): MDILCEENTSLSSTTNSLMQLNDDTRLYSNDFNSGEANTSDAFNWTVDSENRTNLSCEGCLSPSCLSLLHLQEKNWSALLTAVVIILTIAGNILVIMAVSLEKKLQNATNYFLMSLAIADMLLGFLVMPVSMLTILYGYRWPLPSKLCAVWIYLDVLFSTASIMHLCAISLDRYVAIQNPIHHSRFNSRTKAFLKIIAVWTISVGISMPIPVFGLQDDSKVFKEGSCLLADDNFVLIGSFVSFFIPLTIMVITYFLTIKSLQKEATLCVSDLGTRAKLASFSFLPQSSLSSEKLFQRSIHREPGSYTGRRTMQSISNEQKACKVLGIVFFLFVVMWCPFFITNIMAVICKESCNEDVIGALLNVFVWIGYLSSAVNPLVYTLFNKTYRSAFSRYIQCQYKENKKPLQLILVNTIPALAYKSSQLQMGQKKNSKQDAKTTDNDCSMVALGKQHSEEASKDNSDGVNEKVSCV

Turning to `CCn1nc(-c2cccc3ccccc23)cc1-c1ncccn1`, the EC50 is above 5 µM in assay [1], above 5 µM in assay [2] and 1.7 to 1.9 µM in assay [4]. In addition, the Intrinsic activity in assay [3] is 0.4.
Take `CCn1nc(-c2ccnc3ccccc23)cc1-c1cccnn1`: the results for the EC50 in assay [1], in assay [2] and in assay [4] were above 10 µM, above 10 µM and 0.315 to 0.396 µM, respectively. Besides, the Intrinsic activity in assay [3] came to 0.6.
Consider `O=C(c1cnc(-c2cccc3ccccc23)s1)N1CCOCC1`, for which the concentration for a half-maximal effect (EC50) is above 10 µM in assay [1], above 10 µM in assay [2] and 1.52 to 2.27 µM in assay [4]. In assay [3], the Intrinsic activity is 0.6.
On to `CCn1nc(-c2cccc3ncccc23)cc1-c1cccnn1`, for which the concentration giving a half-maximal response (EC50) in assay [1] is above 10 µM; in assay [2] it was above 10 µM; in assay [4], 4.53 to 4.73 µM. Besides, the Intrinsic activity in assay [3] stood at 0.3.
Regarding `Cc1sc(-c2cccc3ccccc23)nc1C(=O)N1CCOCC1`, the EC50 is above 10 µM in assay [1], above 10 µM in assay [2] and 2.78 µM in assay [4]. In assay [3], the Intrinsic activity was determined as 0.3.
For the compound `Cc1sc(-c2cccc(Cl)c2Cl)nc1C(=O)N1CCOCC1`, the half-maximal effective concentration (EC50) in assay [1] was above 10 µM; in assay [2] it was above 10 µM; in assay [4] it was 1.52 µM. Also, in assay [3], the Intrinsic activity worked out at 0.6.
Take `O=C(c1csc(-c2cccc(Cl)c2Cl)n1)N1CCC(O)CC1`: the half-maximal effective concentration (EC50) is above 10 µM in assay [1], above 10 µM in assay [2] and 0.679 to 0.84 µM in assay [4]. Also, in assay [3], the Intrinsic activity turned out to be 0.7.
With `O=C(c1csc(-c2cccc(Cl)c2Cl)n1)N1CCCOCC1`, the results for the concentration for a half-maximal effect (EC50) in assay [1], in assay [2] and in assay [4] were above 10 µM, above 10 µM and 0.32 to 0.733 µM, respectively. Moreover, in assay [3], the Intrinsic activity was 0.5.
`O=C(c1nnn(-c2cccc3ccccc23)n1)N1CCC(CO)CC1`: the 50% effective concentration (EC50) in assay [1] was above 10 µM; in assay [2] it was above 10 µM; in assay [4], 4.1 to 10 µM. Also, the Intrinsic activity in assay [3] stood at 0.3.
Turning to `CCn1nc(-c2cccc3cnccc23)cc1-c1cccnn1`, the figures for the EC50 in assay [1], in assay [2] and in assay [4] were above 5 µM, above 5 µM and 1.6 µM, respectively. In assay [3], the Intrinsic activity is 0.7.
With `COCCNC(=O)c1sc(-c2cccc3ccccc23)nc1C`, the EC50 in assay [1], in assay [2] and in assay [4] was above 10 µM throughout.
Take `CCn1nc(-c2cccc3ccccc23)cc1-c1cncn1C`: the EC50 in assay [1] was above 10 µM; in assay [2], above 10 µM; in assay [4], 3.85 to 4.39 µM. The Intrinsic activity in assay [3] is 0.2.
As to `O=C(c1csc(-c2cccnc2)n1)N1CCOCC1`, the EC50 in assay [1], in assay [2] and in assay [4] was above 10 µM in each case.
Turning to `Cc1nc(-c2cccc3ccccc23)sc1C(=O)N(C)Cc1ccn(C)n1`, the values for the EC50 in assay [1], in assay [2] and in assay [4] were above 10 µM, above 10 µM and 0.013 to 0.019 µM, respectively. Besides, the Intrinsic activity in assay [3] turned out to be 1.
As for `CCn1nc(-c2cccc3ccccc23)cc1-c1ccnn1C`, the EC50 was above 10 µM in assay [1], above 10 µM in assay [2] and 3.46 to 5 µM in assay [4]. For the same compound, the Intrinsic activity in assay [3] amounted to 0.3.
As for `CCn1nc(-c2cncc3ccccc23)cc1-c1cccnn1`, the results for the half-maximal effective concentration (EC50) in assay [1], in assay [2] and in assay [4] were above 10 µM, above 10 µM and 0.53 µM, respectively. Also, in assay [3], the Intrinsic activity turned out to be 0.7.
For the compound `O=C(c1csc(-c2ccccc2Cl)n1)N1CCOCC1`, the half-maximal effective concentration (EC50) in assay [1] was above 10 µM; in assay [2], above 10 µM; in assay [4] it was 4.6 µM. Moreover, in assay [3], the Intrinsic activity worked out at 0.1.
Turning to `O=C(c1nc(-c2cccc3ccccc23)cs1)N1CCOCC1`, the EC50 in assay [1] was above 10 µM; in assay [2] it was above 10 µM; in assay [4], 0.729 to 1.62 µM. The Intrinsic activity in assay [3] stood at 0.6.
Turning to `Cc1cccc(-c2nc(C(=O)N3CCOCC3)cs2)c1C`, the concentration giving a half-maximal response (EC50) in assay [1] is above 10 µM; in assay [2] it was above 10 µM; in assay [4] it was 0.501 to 0.705 µM. Besides, in assay [3], the Intrinsic activity amounted to 0.7.
For `Cc1cc(-c2cccc3ccccc23)oc1C(=O)N1CCC(CO)CC1`, the EC50 in assay [1] was above 10 µM; in assay [2] it was above 10 µM; in assay [4], 1.03 to 2 µM. In addition, the Intrinsic activity in assay [3] was 0.7.
Regarding `O=C(c1csc(-c2ccc(Cl)cc2Cl)n1)N1CCOCC1`, the EC50 in assay [1], in assay [2] and in assay [4] was above 10 µM throughout.
As for `O=C(c1csc(-c2cccc(Cl)c2Cl)n1)N1CCCCC1`, the EC50 in assay [1] is above 10 µM; in assay [2], above 10 µM; in assay [4], 3.1 to 3.7 µM. Moreover, in assay [3], the Intrinsic activity was found to be 0.3.
For the compound `O=C(c1csc(-c2cccc(Cl)c2F)n1)N1CCOCC1`, the 50% effective concentration (EC50) in assay [1] was above 10 µM; in assay [2], above 10 µM; in assay [4], 1.27 to 2.4 µM. Further, the Intrinsic activity in assay [3] was determined as 0.3.
Take `O=C(c1nc(-c2cccc(Cl)c2Cl)cs1)N1CCOCC1`: the figures for the EC50 in assay [1], in assay [2] and in assay [4] were above 10 µM, above 10 µM and 0.018 to 0.038 µM, respectively. The Intrinsic activity in assay [3] was 0.8.
Regarding `Cc1nc(-c2cccc3ccccc23)sc1C(N)=O`, the EC50 in assay [1], in assay [2] and in assay [4] was above 10 µM in each case.
Turning to `CCn1nc(-c2cccc3ccncc23)cc1-c1ccc(N)nn1`, the EC50 was above 5 µM in assay [1], above 10 µM in assay [2] and 0.007 µM in assay [4]. For the same compound, in assay [3], the Intrinsic activity was 1.1.
On to `Cc1nc(-c2cccc3ccccc23)sc1C(=O)N1CCNCC1`, for which the EC50 in assay [1] was above 10 µM; in assay [2] it was above 10 µM; in assay [4] it was 1.04 µM. Besides, in assay [3], the Intrinsic activity came out at 0.4.
Regarding `O=C(c1csc(-c2cccc(Cl)c2Cl)n1)N1CC2CC1CO2` (configuration not stated), the figures for the EC50 in assay [1], in assay [2] and in assay [4] were above 10 µM, above 10 µM and 0.129 to 0.315 µM, respectively. In addition, the Intrinsic activity in assay [3] is 0.8.
Regarding `O=C(c1csc(-c2cccc3ccccc23)n1)N1CCOCC1`, the results for the concentration giving a half-maximal response (EC50) in assay [1], in assay [2] and in assay [4] were above 10 µM, above 10 µM and 0.766 to 1.17 µM, respectively. Moreover, the Intrinsic activity in assay [3] was 0.6.
`O=C(c1csc(-c2cccc(F)c2Cl)n1)N1CCOCC1`: the concentration giving a half-maximal response (EC50) in assay [1], in assay [2] and in assay [4] was above 10 µM in each case.
As to `Cc1nc(-c2cccc(Cl)c2Cl)sc1C(=O)N1CCOCC1`, the EC50 in assay [1], in assay [2] and in assay [4] was above 10 µM each time.
`Cc1nc(-c2cccc3ccccc23)n(C)c1C(=O)N1CCC(CO)CC1`: the concentration giving a half-maximal response (EC50) was above 10 µM in assay [1], above 10 µM in assay [2] and 1.87 µM in assay [4]. Moreover, the Intrinsic activity in assay [3] was determined as 0.4.
`Cn1cc(-c2cccc3ccccc23)nc1C(=O)N1CCC(CO)CC1`: the figures for the EC50 in assay [1], in assay [2] and in assay [4] were above 10 µM, above 10 µM and 1.8 to 3.53 µM, respectively. In addition, the Intrinsic activity in assay [3] came to 0.7.
In the case of `CCn1nc(-c2nccc3ccccc23)cc1-c1cccnn1`, the concentration giving a half-maximal response (EC50) in assay [1] is above 10 µM; in assay [2], above 10 µM; in assay [4], 0.291 to 0.518 µM. For the same compound, the Intrinsic activity in assay [3] amounted to 0.8.
For `CCn1nc(-c2cccc3ccccc23)cc1-c1ccccn1`, the results for the EC50 in assay [1], in assay [2] and in assay [4] were above 5 µM, above 5 µM and 0.576 to 0.613 µM, respectively. For the same compound, the Intrinsic activity in assay [3] was 0.8.
With `O=C(c1cnc(-c2cccc(Cl)c2Cl)s1)N1CCOCC1`, the EC50 in assay [1], in assay [2] and in assay [4] was above 10 µM throughout.
